In ChEMBL document CHEMBL4689842, “EUbOPEN Chemogenomics Library wave 1” (2021):
“And” between values parts separate entries of the source, which are not always exact repeats. Identical values can stand only once.

System: U2OS
Assay: Multiplex assay against U2OS
Format: toxicity, cell-based
Conditions: human
Procedure, shortened: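 Imaging took place on a CQ1 microscope at 37°C and 5% CO2 once compound had been added to live cells stained at seeding with Hoechst33342, BioTracker Green Microtubule Cytoskeleton Dye, MitoTracker Red and Annexin V Alexa Fluor 680. CellPathfinder machine-learning gating classed cells as Hoechst high-intensity objects or normal cells, classed normal cells as having healthy, pyknosed or fragmented nuclei, and classed pyknosed cells as mitotic or apoptotic. Tubulin, mitochondrial-mass and membrane-permeability phenotypes are per cents of the healthy-nucleus cells.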

[1] = 12 h, 1 µM, compound concentration 1 uM, replicate 1
[2] = 12 h, 1 µM, compound concentration 1 uM, replicate 2
[3] = 12 h, 10 µM, compound concentration 10 uM, replicate 1
[4] = 12 h, 10 µM, compound concentration 10 uM, replicate 2
[5] = 24 h, 1 µM, compound concentration 1 uM, replicate 1
[6] = 24 h, 1 µM, compound concentration 1 uM, replicate 2
[7] = 24 h, 10 µM, compound concentration 10 uM, replicate 1
[8] = 24 h, 10 µM, compound concentration 10 uM, replicate 2
[9] = 48 h, 1 µM, compound concentration 1 uM, replicate 1
[10] = 48 h, 1 µM, compound concentration 1 uM, replicate 2
[11] = 48 h, 10 µM, compound concentration 10 uM, replicate 1
[12] = 48 h, 10 µM, compound concentration 10 uM, replicate 2

SMILES: Cc1ccc2c(c1)c1c(n2CCc2ccc(C)nc2)CCN(C)C1 [LATREPIRDINE]
- Population Apoptotic (%) [1]: 53%
- Population Fragmented Nuclei (%) [1]: 8%
- Population Healthy Nuclei (%) [1]: 81%
- Population Hoechst High Intensity Objects (%) [1]: 7%
- Population Membrane Permeable-Phenotype (%) [1]: 6%
- Population Mitochondria Different-Phenotype (%) [1]: 46%
- Population Mitotic Cells (%) [1]: 46%
- Population Normal (%) [1]: 92%
- Population Pyknosed Nuclei (%) [1]: 9%
- Population Tubulin-Different-Phenotype (%) [1]: 42%
- Total Cell Count [1]: 147
- Population Apoptotic (%) [2]: 100%
- Population Fragmented Nuclei (%) [2]: 27%
- Population Healthy Nuclei (%) [2]: 67%
- Population Hoechst High Intensity Objects (%) [2]: 16%
- Population Membrane Permeable-Phenotype (%) [2]: 5%
- Population Mitochondria Different-Phenotype (%) [2]: 27%
- Population Mitotic Cells (%) [2]: 0%
- Population Normal (%) [2]: 83%
- Population Pyknosed Nuclei (%) [2]: 4%
- Population Tubulin-Different-Phenotype (%) [2]: 27%
- Total Cell Count [2]: 61
- Population Apoptotic (%) [3]: 47%
- Population Fragmented Nuclei (%) [3]: 11%
- Population Healthy Nuclei (%) [3]: 64%
- Population Hoechst High Intensity Objects (%) [3]: 7%
- Population Membrane Permeable-Phenotype (%) [3]: 21%
- Population Mitochondria Different-Phenotype (%) [3]: 97%
- Population Mitotic Cells (%) [3]: 52%
- Population Normal (%) [3]: 92%
- Population Pyknosed Nuclei (%) [3]: 24%
- Total Cell Count [3]: 142
- Population Apoptotic (%) [4]: 88%
- Population Fragmented Nuclei (%) [4]: 7%
- Population Healthy Nuclei (%) [4]: 65%
- Population Hoechst High Intensity Objects (%) [4]: 8%
- Population Membrane Permeable-Phenotype (%) [4]: 42%
- Population Mitochondria Different-Phenotype (%) [4]: 100%
- Population Mitotic Cells (%) [4]: 11%
- Population Normal (%) [4]: 91%
- Population Pyknosed Nuclei (%) [4]: 26%
- Population Tubulin-Different-Phenotype (%) [4]: 100%
- Total Cell Count [4]: 103
- Population Apoptotic (%) [5]: 47%
- Population Fragmented Nuclei (%) [5]: 6%
- Population Healthy Nuclei (%) [5]: 83%
- Population Hoechst High Intensity Objects (%) [5]: 3%
- Population Membrane Permeable-Phenotype (%) [5]: 4%
- Population Mitochondria Different-Phenotype (%) [5]: 38%
- Population Mitotic Cells (%) [5]: 52%
- Population Normal (%) [5]: 96%
- Population Pyknosed Nuclei (%) [5]: 10%
- Population Tubulin-Different-Phenotype (%) [5]: 30%
- Total Cell Count [5]: 166
- Population Apoptotic (%) [6]: 55%
- Population Fragmented Nuclei (%) [6]: 23%
- Population Healthy Nuclei (%) [6]: 67%
- Population Hoechst High Intensity Objects (%) [6]: 13%
- Population Membrane Permeable-Phenotype (%) [6]: 10%
- Population Mitochondria Different-Phenotype (%) [6]: 27%
- Population Mitotic Cells (%) [6]: 44%
- Population Normal (%) [6]: 86%
- Population Pyknosed Nuclei (%) [6]: 8%
- Population Tubulin-Different-Phenotype (%) [6]: 14%
- Total Cell Count [6]: 74
- Population Apoptotic (%) [7]: 71%
- Population Fragmented Nuclei (%) [7]: 12%
- Population Healthy Nuclei (%) [7]: 54%
- Population Hoechst High Intensity Objects (%) [7]: 8%
- Population Membrane Permeable-Phenotype (%) [7]: 24%
- Population Mitochondria Different-Phenotype (%) [7]: 97%
- Population Mitotic Cells (%) [7]: 28%
- Population Normal (%) [7]: 91%
- Population Pyknosed Nuclei (%) [7]: 33%
- Population Tubulin-Different-Phenotype (%) [7]: 100%
- Total Cell Count [7]: 172
- Population Apoptotic (%) [8]: 76%
- Population Fragmented Nuclei (%) [8]: 4%
- Population Healthy Nuclei (%) [8]: 56%
- Population Hoechst High Intensity Objects (%) [8]: 4%
- Population Membrane Permeable-Phenotype (%) [8]: 56%
- Population Mitochondria Different-Phenotype (%) [8]: 100%
- Population Mitotic Cells (%) [8]: 24%
- Population Normal (%) [8]: 95%
- Population Pyknosed Nuclei (%) [8]: 38%
- Total Cell Count [8]: 119
- Population Apoptotic (%) [9]: 40%
- Population Fragmented Nuclei (%) [9]: 4%
- Population Healthy Nuclei (%) [9]: 81%
- Population Hoechst High Intensity Objects (%) [9]: 2%
- Population Membrane Permeable-Phenotype (%) [9]: 6%
- Population Mitochondria Different-Phenotype (%) [9]: 11%
- Population Mitotic Cells (%) [9]: 59%
- Population Normal (%) [9]: 97%
- Population Pyknosed Nuclei (%) [9]: 13%
- Population Tubulin-Different-Phenotype (%) [9]: 22%
- Total Cell Count [9]: 150
- Population Apoptotic (%) [10]: 60%
- Population Fragmented Nuclei (%) [10]: 17%
- Population Healthy Nuclei (%) [10]: 75%
- Population Hoechst High Intensity Objects (%) [10]: 10%
- Population Membrane Permeable-Phenotype (%) [10]: 16%
- Population Mitochondria Different-Phenotype (%) [10]: 8%
- Population Mitotic Cells (%) [10]: 40%
- Population Normal (%) [10]: 89%
- Population Pyknosed Nuclei (%) [10]: 7%
- Population Tubulin-Different-Phenotype (%) [10]: 10%
- Total Cell Count [10]: 68
- Population Apoptotic (%) [11]: 64%
- Population Fragmented Nuclei (%) [11]: 14%
- Population Healthy Nuclei (%) [11]: 43%
- Population Hoechst High Intensity Objects (%) [11]: 6%
- Population Membrane Permeable-Phenotype (%) [11]: 28%
- Population Mitochondria Different-Phenotype (%) [11]: 90%
- Population Mitotic Cells (%) [11]: 35%
- Population Normal (%) [11]: 93%
- Population Pyknosed Nuclei (%) [11]: 41%
- Population Tubulin-Different-Phenotype (%) [11]: 95%
- Total Cell Count [11]: 240
- Population Apoptotic (%) [12]: 62%
- Population Fragmented Nuclei (%) [12]: 13%
- Population Healthy Nuclei (%) [12]: 44%
- Population Hoechst High Intensity Objects (%) [12]: 5%
- Population Membrane Permeable-Phenotype (%) [12]: 52%
- Population Mitochondria Different-Phenotype (%) [12]: 94%
- Population Mitotic Cells (%) [12]: 37%
- Population Normal (%) [12]: 95%
- Population Pyknosed Nuclei (%) [12]: 42%
- Population Tubulin-Different-Phenotype (%) [12]: 97%
- Total Cell Count [12]: 156

SMILES: CNC(=O)c1ccc(Nc2ncc(C(F)(F)F)c(NCc3nccnc3N(C)S(C)(=O)=O)n2)cc1 [DEFACTINIB]
- Population Apoptotic (%) [1]: 22% and 66%
- Population Healthy Nuclei (%) [1]: 90% and 65%
- Population Hoechst High Intensity Objects (%) [1]: 4% and 6%
- Population Membrane Permeable-Phenotype (%) [1]: 13% and 37%
- Population Mitochondria Different-Phenotype (%) [1]: 27% and 15%
- Population Mitotic Cells (%) [1]: 77% and 33%
- Population Normal (%) [1]: 95% and 93%
- Population Pyknosed Nuclei (%) [1]: 4% and 12%
- Population Tubulin-Different-Phenotype (%) [1]: 21% and 36%
- Total Cell Count [1]: 194 and 96
- Population Apoptotic (%) [2]: 25% and 42%
- Population Fragmented Nuclei (%) [2]: 6% and 9%
- Population Healthy Nuclei (%) [2]: 89% and 77%
- Population Hoechst High Intensity Objects (%) [2]: 13% and 9%
- Population Mitochondria Different-Phenotype (%) [2]: 28% and 16%
- Population Mitotic Cells (%) [2]: 75% and 57%
- Population Normal (%) [2]: 86% and 90%
- Population Pyknosed Nuclei (%) [2]: 13%
- Population Tubulin-Different-Phenotype (%) [2]: 24%
- Total Cell Count [2]: 107 and 86
- Population Apoptotic (%) [3]: 64% and 37%
- Population Fragmented Nuclei (%) [3]: 14% and 7%
- Population Healthy Nuclei (%) [3]: 65% and 83%
- Population Hoechst High Intensity Objects (%) [3]: 8% and 3%
- Population Mitochondria Different-Phenotype (%) [3]: 13% and 25%
- Population Mitotic Cells (%) [3]: 35% and 62%
- Population Normal (%) [3]: 91% and 96%
- Population Pyknosed Nuclei (%) [3]: 20% and 8%
- Population Tubulin-Different-Phenotype (%) [3]: 32% and 24%
- Total Cell Count [3]: 148 and 188
- Population Apoptotic (%) [4]: 33% and 28%
- Population Healthy Nuclei (%) [4]: 44% and 80%
- Population Hoechst High Intensity Objects (%) [4]: 30% and 18%
- Population Membrane Permeable-Phenotype (%) [4]: 26%
- Population Mitotic Cells (%) [4]: 66% and 71%
- Population Normal (%) [4]: 69% and 81%
- Population Pyknosed Nuclei (%) [4]: 10%
- Population Tubulin-Different-Phenotype (%) [4]: 23% and 30%
- Total Cell Count [4]: 166 and 106
- Population Apoptotic (%) [5]: 46% and 76%
- Population Healthy Nuclei (%) [5]: 88% and 62%
- Population Hoechst High Intensity Objects (%) [5]: 0% and 10%
- Population Mitochondria Different-Phenotype (%) [5]: 29% and 32%
- Population Mitotic Cells (%) [5]: 53% and 24%
- Population Normal (%) [5]: 99% and 89%
- Population Pyknosed Nuclei (%) [5]: 5% and 15%
- Population Tubulin-Different-Phenotype (%) [5]: 30% and 46%
- Total Cell Count [5]: 259
- Population Fragmented Nuclei (%) [6]: 7% and 20%
- Population Healthy Nuclei (%) [6]: 90% and 57%
- Population Hoechst High Intensity Objects (%) [6]: 9% and 7%
- Population Mitochondria Different-Phenotype (%) [6]: 37% and 31%
- Population Mitotic Cells (%) [6]: 100% and 34%
- Population Normal (%) [6]: 90% and 92%
- Population Tubulin-Different-Phenotype (%) [6]: 29% and 36%
- Total Cell Count [6]: 129 and 90
- Population Apoptotic (%) [7]: 68% and 42%
- Population Healthy Nuclei (%) [7]: 51% and 88%
- Population Mitochondria Different-Phenotype (%) [7]: 28% and 32%
- Population Mitotic Cells (%) [7]: 31% and 57%
- Population Normal (%) [7]: 89% and 97%
- Population Tubulin-Different-Phenotype (%) [7]: 40% and 26%
- Total Cell Count [7]: 139 and 241
- Population Apoptotic (%) [8]: 40% and 20%
- Population Hoechst High Intensity Objects (%) [8]: 27% and 11%
- Population Membrane Permeable-Phenotype (%) [8]: 25% and 17%
- Population Mitochondria Different-Phenotype (%) [8]: 37% and 38%
- Population Mitotic Cells (%) [8]: 59% and 80%
- Population Normal (%) [8]: 72% and 88%
- Population Tubulin-Different-Phenotype (%) [8]: 34% and 28%
- Total Cell Count [8]: 163 and 126
